Results reported in ChEMBL document CHEMBL5055647, “Identification and Biological Activity of NFAT-133 Congeners from Streptomyces pactum” (J Nat Prod, 2021).
Active and inactive are the calls of the source. The calls are words filed in the database; no cut-off is given here.

Assays:
[1] = system: Escherichia coli; experiment: Antibacterial activity against Escherichia coli ATCC 11775 by Whatman paper based disk diffusion assay; type: functional, organism-based
In short: (§1)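 Test strains grown overnight in LB at 30 °C, 200 rpm; 100 μL culture mixed into 10 mL warm 0.7% LB soft agar and plated. Paper disks loaded with 10 μL of 10 mM compound solution, plates incubated at 37 °C; activity judged by presence and diameter of inhibition zone. Ampicillin (2 mg/mL) positive control.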

[2] = system: HeLa; experiment: Cytotoxicity against human HeLa cells up to 50 uM by MTT assay; type: functional, cell-based
In short: (§2)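 Cells kept in high-glucose DMEM with 10% heat-inactivated FBS, streptomycin, amphotericin B, 37 °C, 5% CO2; exponential-phase cells seeded ~1.0 × 10^4/well, grown 12 h, then exposed to serial dilutions of compound; medium-only controls. Viability by MTT, absorbance 490 nm.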

[3] = system: NCI-H460; experiment: Cytotoxicity against human NCI-H460 cells up to 50 uM by MTT assay; type: functional, cell-based; in short: as §2
[4] = system: Staphylococcus aureus; experiment: Antibacterial activity against Staphylococcus aureus ATCC 12600 by Whatman paper based disk diffusion assay; type: functional, organism-based; in short: as §1
[5] = system: Pseudomonas aeruginosa; experiment: Antibacterial activity against Pseudomonas aeruginosa ATCC 9721 by Whatman paper based disk diffusion assay; type: functional, organism-based; in short: as §1
[6] = system: RAW264.7; experiment: Cytotoxicity against mouse RAW264.7 cells up to 50 uM by MTT assay; type: cell-based; details: raw264.7, 50 µM; in short: as §2
[7] = system: MCF7; experiment: Cytotoxicity against human MCF7 cells up to 50 uM by MTT assay; type: functional, cell-based; in short: as §2
[8] = system: Bacillus subtilis; experiment: Antibacterial activity against Bacillus subtilis ATCC 6051 by Whatman paper based disk diffusion assay; type: functional, organism-based; in short: as §1
[9] = system: RAW264.7; experiment: Inhibition of LPS-induced NO production in mouse RAW264.7 cells preincubated for 1 hr followed by LPS stimulation measured after 24 hrs by Griess reagent based assay; type: functional, cell-based; details: time 25.0 hrs
In short: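 Murine macrophages seeded ~1 × 10^4/well, grown 12 h, pretreated with compound 1 h, then LPS 25 ng/mL added for 24 h. Supernatant nitrite measured by Griess reagent (1:1, 37 °C, 15 min, dark), absorbance 520 nm, quantified against 0–100 μM sodium nitrite standards; mean ± SD of independent experiments, t-test, p < 0.05.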

Row | SMILES | Activity [1] | Activity [2] | Activity [3] | Activity [4] | Activity [5] | Activity [6] | Activity [7] | Activity [8] | inhibition [9]
1 | C=C[C@H](O)c1cc(C)ccc1[C@H](C)[C@@H](O)[C@H](C)C(C)=O | inactive | inactive | inactive | inactive | inactive | Non-Toxic | inactive | inactive | Dose-dependent effect
2 | CC(=O)[C@@H](C)[C@H](O)[C@@H](C)c1ccc(C)cc1/C=C/CO | inactive | inactive | inactive | inactive | inactive | Non-Toxic | inactive | inactive | Dose-dependent effect
3 | CC(=O)[C@@H](C)[C@@H]1O[C@@H](CCO)c2cc(C)ccc2[C@@H]1C | inactive | inactive | inactive | inactive | inactive | Non-Toxic | inactive | inactive | Dose-dependent effect
4 | CC(=O)[C@@H](C)[C@@H]1O[C@H](CCO)c2cc(C)ccc2[C@@H]1C | inactive | inactive | inactive | inactive | inactive | Non-Toxic | inactive | inactive | Dose-dependent effect
